Assay results: ChEMBL document CHEMBL1133510, “Synthesis and evaluation of novel steroidal oxime inhibitors of P450 17 (17 alpha-hydroxylase/C17-20-lyase) and 5 alpha-reductase types 1 and 2” (J Med Chem, 2000); call rule not given here
pIC50: −log10 of the molar value.

Tests used:
[1] = biological target: T1, Steroid 17-alpha-hydroxylase/17,20 lyase (Rattus norvegicus, UniProt P11715); assay: Evaluated for the inhibitory activity towards Cytochrome P450 17 rat enzyme using testicular microsome at 25 uM of substrate (progesterone); design: species or system Testis
T1 sequence (P11715 whole entry): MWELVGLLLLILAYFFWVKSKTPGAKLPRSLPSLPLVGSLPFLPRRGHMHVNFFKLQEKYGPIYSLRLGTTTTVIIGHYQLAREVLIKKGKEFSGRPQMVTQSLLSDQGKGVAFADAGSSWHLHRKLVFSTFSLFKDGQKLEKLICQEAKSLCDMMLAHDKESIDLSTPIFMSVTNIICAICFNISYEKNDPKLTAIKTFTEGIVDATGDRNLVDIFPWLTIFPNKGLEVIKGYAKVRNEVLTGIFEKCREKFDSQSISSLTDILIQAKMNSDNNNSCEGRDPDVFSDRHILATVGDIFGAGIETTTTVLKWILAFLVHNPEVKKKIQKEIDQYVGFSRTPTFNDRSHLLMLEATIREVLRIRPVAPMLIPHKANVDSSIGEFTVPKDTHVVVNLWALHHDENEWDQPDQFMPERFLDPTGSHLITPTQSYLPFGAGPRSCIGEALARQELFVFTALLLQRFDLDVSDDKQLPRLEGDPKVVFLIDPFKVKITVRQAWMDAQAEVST
Procedure, shortened: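 Testicular microsomes (human for human enzyme, rat for rat enzyme) incubated with progesterone substrate at 25 µM; product measured by RP-HPLC with UV detection. IC50 = concentration giving 50% inhibition, mean of at least two experiments.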

[2] = biological target: T2, 3-oxo-5-alpha-steroid 4-dehydrogenase 2 (Homo sapiens, UniProt P31213); assay: Inhibition of steroid 5-alpha-reductase type 2 from human BPH tissue at 210 nM testosterone; No inhibition
T2 sequence (P31213 whole entry): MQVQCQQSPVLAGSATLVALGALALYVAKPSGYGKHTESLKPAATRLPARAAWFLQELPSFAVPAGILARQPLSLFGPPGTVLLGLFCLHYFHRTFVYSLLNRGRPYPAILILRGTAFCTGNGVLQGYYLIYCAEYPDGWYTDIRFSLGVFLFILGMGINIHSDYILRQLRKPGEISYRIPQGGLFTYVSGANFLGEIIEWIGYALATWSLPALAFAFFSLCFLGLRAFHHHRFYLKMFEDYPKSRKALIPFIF
Procedure, shortened: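 Enzyme from prostate homogenate of BPH patients, assayed at pH 5.5 with radiolabeled testosterone at 210 nM; product separated by HPLC. IC50 taken as inhibitor concentration giving 50% inhibition; mean of at least two experiments.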

[3] = biological target: T3, 3-oxo-5-alpha-steroid 4-dehydrogenase 1 (Homo sapiens, UniProt P18405); assay: Evaluated for the inhibitory activity against human steroid 5-alpha-reductase type I in human DU-145 cell assay at 5 nM of androstenedione; assay type: cell-based
T3 sequence (P18405 whole entry): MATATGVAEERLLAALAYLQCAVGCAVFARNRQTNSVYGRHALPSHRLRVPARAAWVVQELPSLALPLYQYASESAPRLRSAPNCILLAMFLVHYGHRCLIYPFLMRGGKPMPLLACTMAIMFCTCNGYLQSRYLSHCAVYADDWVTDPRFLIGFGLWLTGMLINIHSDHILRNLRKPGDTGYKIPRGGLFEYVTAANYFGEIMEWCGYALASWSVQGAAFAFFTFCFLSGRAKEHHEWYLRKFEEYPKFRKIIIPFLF
Procedure, shortened: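 Whole human DU-145 cells as source of type 1 enzyme, incubated with radiolabeled androstenedione at 5 nM; HPLC separation of product. IC50 = inhibitor concentration giving 50% inhibition; mean of at least two experiments.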

[4] = biological target: T4, Steroid 17-alpha-hydroxylase/17,20 lyase (Homo sapiens, UniProt P05093); assay: Evaluated for the inhibitory activity towards Cytochrome P450 17 human enzyme using testicular microsome at 25 uM of substrate (progesterone); design: species or system Testis
T4 sequence (P05093 whole entry): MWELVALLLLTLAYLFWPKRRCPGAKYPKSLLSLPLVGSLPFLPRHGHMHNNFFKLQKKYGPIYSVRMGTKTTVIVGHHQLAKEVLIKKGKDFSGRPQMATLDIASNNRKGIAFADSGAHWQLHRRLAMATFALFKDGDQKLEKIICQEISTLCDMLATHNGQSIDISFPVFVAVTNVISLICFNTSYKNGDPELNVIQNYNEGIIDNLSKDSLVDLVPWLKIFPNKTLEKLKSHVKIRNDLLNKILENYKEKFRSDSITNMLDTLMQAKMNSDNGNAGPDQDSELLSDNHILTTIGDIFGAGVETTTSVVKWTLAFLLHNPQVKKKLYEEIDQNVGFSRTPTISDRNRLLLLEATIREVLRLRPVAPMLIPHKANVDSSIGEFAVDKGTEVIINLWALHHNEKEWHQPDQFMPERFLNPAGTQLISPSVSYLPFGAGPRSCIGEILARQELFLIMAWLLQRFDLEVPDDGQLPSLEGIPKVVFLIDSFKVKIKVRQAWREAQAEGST

pIC50 [1]: < 3.90
IC50 [2]: Not Active
pIC50 [3]: < 5.00
pIC50 [4]: 6.70
SMILES: C/C(=N/O)C1=CC=C2C3CCC4=CC(=O)CCC4(C)C3CCC12C (centres undefined)
